# Measured values taken from ChEMBL document CHEMBL5120742, “Multi-target weapons: diaryl-pyrazoline thiazolidinediones simultaneously targeting VEGFR-2 and HDAC cancer hallmarks” (RSC Med Chem, 2021).
# Assays:
# Histone deacetylase 4 [1] = target: T1, Histone deacetylase 4 (Homo sapiens, UniProt P56524); experiment: Inhibition of recombinant human N-terminal His6-SUMO-tagged C-terminal SII-tagged HDAC4 expressed in Escherichia coli (BL21) DE3 pLysS cells assessed as residual activity at 50 uM using BocLys(trifluoroacetyl)-AMC as substrate incubated for 30 mins by fluorescence assay relative to control
# T1 sequence (P56524 whole entry): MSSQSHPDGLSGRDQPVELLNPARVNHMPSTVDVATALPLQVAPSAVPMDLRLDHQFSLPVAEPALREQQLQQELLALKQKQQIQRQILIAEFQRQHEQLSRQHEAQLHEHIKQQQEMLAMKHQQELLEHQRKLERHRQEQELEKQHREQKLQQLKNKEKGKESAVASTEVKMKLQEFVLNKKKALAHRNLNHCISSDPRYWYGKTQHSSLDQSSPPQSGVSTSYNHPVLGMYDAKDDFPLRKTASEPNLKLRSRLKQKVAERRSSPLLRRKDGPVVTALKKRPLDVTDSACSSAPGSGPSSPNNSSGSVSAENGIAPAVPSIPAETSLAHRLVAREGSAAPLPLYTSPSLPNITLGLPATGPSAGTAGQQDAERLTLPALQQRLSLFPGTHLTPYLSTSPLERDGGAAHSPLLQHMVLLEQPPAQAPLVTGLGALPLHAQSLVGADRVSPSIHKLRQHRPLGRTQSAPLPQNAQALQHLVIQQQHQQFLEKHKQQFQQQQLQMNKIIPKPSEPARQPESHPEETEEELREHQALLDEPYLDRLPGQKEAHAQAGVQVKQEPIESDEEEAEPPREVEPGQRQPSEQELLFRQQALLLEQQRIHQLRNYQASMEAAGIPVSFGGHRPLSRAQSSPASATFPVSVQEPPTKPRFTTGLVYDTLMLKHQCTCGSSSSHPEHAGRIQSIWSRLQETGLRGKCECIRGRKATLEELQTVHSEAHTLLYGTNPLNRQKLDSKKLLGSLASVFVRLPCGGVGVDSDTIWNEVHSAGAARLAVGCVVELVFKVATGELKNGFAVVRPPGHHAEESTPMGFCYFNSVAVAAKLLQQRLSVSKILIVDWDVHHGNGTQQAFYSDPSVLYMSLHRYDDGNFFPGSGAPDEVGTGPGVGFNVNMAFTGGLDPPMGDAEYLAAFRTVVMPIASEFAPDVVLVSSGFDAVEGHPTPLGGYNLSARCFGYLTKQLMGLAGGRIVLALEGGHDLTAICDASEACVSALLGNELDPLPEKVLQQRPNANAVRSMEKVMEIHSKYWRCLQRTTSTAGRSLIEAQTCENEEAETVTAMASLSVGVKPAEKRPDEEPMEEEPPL
# How it was run: (§1)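 Catalytic-domain HDAC4 (His6-SUMO/SII-tagged) and full-length codon-optimized human HDAC8 were expressed in E. coli BL21 DE3 pLysS from pET14b. Both were assayed in a two-step fluorogenic format with Boc-Lys(trifluoroacetyl)-AMC, followed by trypsin development. Compounds were screened first at 50 µM for residual activity.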
# Histone deacetylase 8 = target: T2, Histone deacetylase 8 (Homo sapiens, UniProt Q9BY41); experiment: Inhibition of recombinant human N-terminal His6-SUMO-tagged C-terminal SII-tagged HDAC8 expressed in Escherichia coli (BL21) DE3 pLysS cells using BocLys(trifluoroacetyl)-AMC as substrate incubated for 30 mins by fluorescence assay; how it was run: as §1
# T2 sequence (Q9BY41 whole entry): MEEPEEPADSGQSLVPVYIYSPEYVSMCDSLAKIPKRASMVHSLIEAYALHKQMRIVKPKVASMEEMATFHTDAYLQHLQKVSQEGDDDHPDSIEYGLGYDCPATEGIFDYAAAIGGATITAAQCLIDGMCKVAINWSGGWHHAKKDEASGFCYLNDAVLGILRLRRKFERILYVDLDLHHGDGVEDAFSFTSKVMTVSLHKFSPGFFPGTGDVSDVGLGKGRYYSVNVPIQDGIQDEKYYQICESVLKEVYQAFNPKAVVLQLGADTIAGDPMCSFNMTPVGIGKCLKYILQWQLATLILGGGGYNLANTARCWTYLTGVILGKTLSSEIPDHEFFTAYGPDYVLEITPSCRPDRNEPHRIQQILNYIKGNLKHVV
# [2] = target: T3, Histone deacetylase 8 (Homo sapiens) (UniProt Q9BY41); experiment: Inhibition of recombinant human N-terminal His6-SUMO-tagged C-terminal SII-tagged HDAC8 expressed in Escherichia coli (BL21) DE3 pLysS cells assessed as residual activity at 50 uM using BocLys(trifluoroacetyl)-AMC as substrate incubated for 30 mins by fluorescence assay relative to control; how it was run: as §1
# T3 sequence (whole entry): T2 sequence (Q9BY41 whole entry)
# [3] = Cytotoxicity against HUVEC cells assessed as reduction in cell viability after 96 hrs by MTT assay; conditions: human
# Histone deacetylase 4 [4] = target: T1, Histone deacetylase 4; experiment: Inhibition of recombinant human N-terminal His6-SUMO-tagged C-terminal SII-tagged HDAC4 expressed in Escherichia coli (BL21) DE3 pLysS cells using BocLys(trifluoroacetyl)-AMC as substrate incubated for 30 mins by fluorescence assay; how it was run: as §1
# K562 = experiment: Antiproliferative activity against human K562 cells assessed as reduction in cell viability after 48 hrs by MTT assay; assay type: functional, cell-based; conditions: K562, 48 h
# How it was run: (§2)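 MCF-7, K562, A549 and HT-29 lines were seeded in 96-well plates and kept overnight at 37 °C, 5% CO2, 95% humidity. They were then exposed to six concentrations (100 to 2.5) for 48 h. After PBS washes, MTT was added for 4 h at 37 °C and formazan was dissolved in DMSO. Absorbance was read at 570 nm. Survival is mean OD of treated wells over the negative control, and IC50 was derived from that.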
# HT-29 = experiment: Antiproliferative activity against human HT-29 cells assessed as reduction in cell viability after 48 hrs by MTT assay; assay type: functional, cell-based; conditions: HT-29, 48 h; how it was run: as §2
# [5] = target: Vascular endothelial growth factor receptor 2 (Homo sapiens, UniProt P35968); experiment: Inhibition of human VEGFR2 in HUVEC cells assessed as reduction in VEGFR2 phosphorylation at 10 uM incubated for 30 mins by anti-phospho VEGF Tyr 1175 antibody based assay relative to control; assay type: cell-based
# Sequence of Vascular endothelial growth factor receptor 2 (P35968 whole entry): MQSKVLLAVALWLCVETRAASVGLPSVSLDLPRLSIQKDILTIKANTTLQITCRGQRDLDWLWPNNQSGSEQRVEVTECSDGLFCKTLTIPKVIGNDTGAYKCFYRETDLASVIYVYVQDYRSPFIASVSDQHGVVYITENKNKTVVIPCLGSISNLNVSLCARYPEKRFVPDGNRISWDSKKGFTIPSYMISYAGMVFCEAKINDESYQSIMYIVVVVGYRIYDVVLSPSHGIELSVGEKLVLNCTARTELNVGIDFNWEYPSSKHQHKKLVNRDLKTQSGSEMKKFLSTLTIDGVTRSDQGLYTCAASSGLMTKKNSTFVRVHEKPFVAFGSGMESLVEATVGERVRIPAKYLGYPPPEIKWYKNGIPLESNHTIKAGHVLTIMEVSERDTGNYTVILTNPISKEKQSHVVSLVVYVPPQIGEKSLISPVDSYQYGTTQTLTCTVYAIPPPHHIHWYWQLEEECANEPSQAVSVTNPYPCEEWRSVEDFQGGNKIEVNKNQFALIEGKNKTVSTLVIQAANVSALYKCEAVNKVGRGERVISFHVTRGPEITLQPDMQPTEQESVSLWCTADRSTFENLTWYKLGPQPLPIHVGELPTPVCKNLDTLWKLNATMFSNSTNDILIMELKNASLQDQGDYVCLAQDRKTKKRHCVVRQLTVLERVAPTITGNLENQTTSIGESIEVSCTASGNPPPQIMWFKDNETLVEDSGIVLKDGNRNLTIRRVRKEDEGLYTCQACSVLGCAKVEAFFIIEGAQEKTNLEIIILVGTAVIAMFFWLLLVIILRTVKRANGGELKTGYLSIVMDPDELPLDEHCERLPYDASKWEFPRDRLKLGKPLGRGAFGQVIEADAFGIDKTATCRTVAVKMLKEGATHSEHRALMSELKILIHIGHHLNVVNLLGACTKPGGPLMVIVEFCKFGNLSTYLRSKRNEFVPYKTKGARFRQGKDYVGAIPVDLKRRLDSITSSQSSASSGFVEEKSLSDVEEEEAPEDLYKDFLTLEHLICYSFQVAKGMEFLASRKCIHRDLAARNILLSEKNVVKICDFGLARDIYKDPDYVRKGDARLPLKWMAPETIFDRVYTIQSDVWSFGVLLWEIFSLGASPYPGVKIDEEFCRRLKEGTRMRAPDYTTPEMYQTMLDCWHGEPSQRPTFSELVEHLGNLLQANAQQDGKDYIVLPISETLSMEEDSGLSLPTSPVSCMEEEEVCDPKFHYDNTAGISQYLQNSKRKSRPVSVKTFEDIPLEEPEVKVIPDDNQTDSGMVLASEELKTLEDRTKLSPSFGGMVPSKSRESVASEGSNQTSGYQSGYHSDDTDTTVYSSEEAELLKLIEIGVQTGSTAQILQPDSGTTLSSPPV
# How it was run: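 HUVECs were seeded at 4000–5000 per well in DMEM with 10% FCS for 12 h, then held 24 h in serum. Compound (10 µM) was added with serum for 30 min at 37 °C. Cells were fixed in 4% formaldehyde and probed with anti-phospho-VEGFR Tyr1175 (1:1000), then an HRP secondary (1:5000). TMB signal was stopped with 2N H2SO4 and read at 450 nm. Percent inhibition is normalized to control.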
Compound,Activity (Histone deacetylase 4 [1]) [%],IC50 (Histone deacetylase 8) [µM],Activity [2] [%],IC50 (Histone deacetylase 4 [4]) [µM],IC50 (K562) [µM],IC50 (HT-29) [µM],inhibition [5] [%],IC50 at 96 h [3] [µM]
O=C1NC(=O)/C(=C\c2ccc(OCC(=O)N3N=C(c4ccccc4)CC3c3ccc(C(F)(F)F)cc3)cc2)S1 (centres undefined),12,16,8.2,1,,,,> 10
CC(=O)O[C@H]1C(=O)[C@@]2(C)[C@H]([C@H](OC(=O)c3ccccc3)[C@]3(O)C[C@H](OC(=O)[C@H](O)[C@@H](NC(=O)c4ccccc4)c4ccccc4)C(C)=C1C3(C)C)[C@]1(OC(C)=O)CO[C@@H]1C[C@@H]2O [PACLITAXEL],,,,,0.29,0.28,,
Cc1ccc(C2CC(c3ccc(F)cc3)=NN2C(=O)COc2ccc(/C=C3/SC(=O)NC3=O)cc2)cc1 (centres undefined),10,> 50,81,1.8,,,,
O=C1NC(=O)/C(=C\c2ccc(OCC(=O)N3N=C(c4ccccc4)CC3c3ccc(Br)cc3)cc2)S1 (centres undefined),7,35,21,1.2,,,,
O=C1NC(=O)/C(=C\c2ccc(OCC(=O)N3N=C(c4ccccc4)CC3c3ccccc3)cc2)S1 (centres undefined),11,20,39,1.6,,,,
Cc1ccc(C2CC(c3ccccc3)=NN2C(=O)COc2ccc(/C=C3/SC(=O)NC3=O)cc2)cc1 (centres undefined),4.6,31,36,1.2,,,,
O=C1NC(=O)/C(=C\c2ccc(OCC(=O)N3N=C(c4ccc(F)cc4F)CC3c3ccco3)cc2)S1 (centres undefined),22,> 50,100,15,,,,
O=C1NC(=O)/C(=C\c2ccc(OCC(=O)N3N=C(c4ccc(F)cc4)CC3c3ccc(C(F)(F)F)cc3)cc2)S1 (centres undefined),9.2,> 50,81,1.3,,,48.7,6
O=C1NC(=O)/C(=C\c2ccc(OCC(=O)N3N=C(c4ccc(F)cc4F)CC3c3ccc(F)cc3)cc2)S1 (centres undefined),10,> 50,69,1.5,,,,
Cc1ccc(C2CC(c3ccc(F)cc3F)=NN2C(=O)COc2ccc(/C=C3/SC(=O)NC3=O)cc2)cc1 (centres undefined),9.4,> 50,69,1.5,,,,> 10

# Now from value to molecule, other results behind:
Activity (Histone deacetylase 4 [1]) [%],IC50 (Histone deacetylase 8) [µM],Activity [2] [%],IC50 (Histone deacetylase 4 [4]) [µM],IC50 (K562) [µM],IC50 (HT-29) [µM],inhibition [5] [%],Compound,IC50 at 96 h [3] [µM]
3.3,> 50,28,1.1,,,,O=C1NC(=O)/C(=C\c2ccc(OCC(=O)N3N=C(c4ccc(F)cc4)CC3c3ccccc3Cl)cc2)S1 (centres undefined),
14,29,27,1.2,,,49,O=C1NC(=O)/C(=C\c2ccc(OCC(=O)N3N=C(c4ccccc4)CC3c3ccccc3Cl)cc2)S1 (centres undefined),2
2.5,26,26,1.7,,,,O=C1NC(=O)/C(=C\c2ccc(OCC(=O)N3N=C(c4ccccc4)CC3c3ccc(F)cc3)cc2)S1 (centres undefined),
10,> 50,63,1.6,,,,O=C1NC(=O)/C(=C\c2ccc(OCC(=O)N3N=C(c4ccc(F)cc4)CC3c3ccc(F)cc3F)cc2)S1 (centres undefined),
10,> 50,58,4.2,,,,O=C1NC(=O)/C(=C\c2ccc(OCC(=O)N3N=C(c4ccc(F)cc4)CC3c3ccccc3)cc2)S1 (centres undefined),> 10
3.3,> 50,61,1.4,,,,O=C1NC(=O)/C(=C\c2ccc(OCC(=O)N3N=C(c4ccc(F)cc4)CC3c3ccc(F)cc3)cc2)S1 (centres undefined),> 10
17,34,33,2.2,,,,O=C1NC(=O)/C(=C\c2ccc(OCC(=O)N3N=C(c4ccccc4)CC3c3ccc(F)cc3F)cc2)S1 (centres undefined),
